Measured values published in ChEMBL document CHEMBL1124442, “Potential antitumor agents. 58. Synthesis and structure-activity relationships of substituted xanthenone-4-acetic acids active against the colon 38 tumor in vivo” (1989).
Active and inactive are the calls of the source.

What was measured:
[1] = Ability of compound (220 mg/kg, q7dx2) to inhibit growth of Sc colon 38 tumor cells in mice; type: functional, Mus musculus
Summary of the method: (§1)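 Mice carrying palpable subcutaneous colon 38 tumors, randomized in groups of five. Drug given intraperitoneally in aqueous solution, either as a single dose or as two equal doses 7 days apart. Major and minor tumor axes measured twice weekly from the start of treatment. Volume taken as 0.52x²y. Growth delay in days is relative to untreated controls.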

[2] = Inhibition of colon adenocarcinoma C38 tumor growth in mice, intraperitoneal administration; type: functional, Mus musculus
Summary of the method: (§2)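 Colon 38 fragments implanted subcutaneously and grown to 4–8 mm diameter. Single intraperitoneal dose of the sodium salt in 0.2 mL water, escalated at 1.5-fold intervals up to 750 mg/kg or the toxic limit, with at least three mice per dose. Optimal dose is the highest dose with no acute deaths within 24 h. Tumors excised at 24 h, fixed in formalin and stained with H&E. Sections scored against controls: + = 50–90% hemorrhagic necrosis, ++ = >90%.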

P388 [3] = experiment: Inhibition of 10e6 P388 leukemic cells in mice, intraperitoneal administration; type: functional, Mus musculus
Summary of the method: (§3)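 10⁶ P388 leukemia cells injected intraperitoneally. Drug given intraperitoneally as the sodium salt in 0.2 mL water on days 1, 5 and 9; optimal dose is in mg/kg per day. ILS is the mean percent increase in lifespan over untreated tumor-bearing controls, with ≥20% considered significant. NA means no activity at any dose up to toxic levels.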

[4] = Activity against colon adenocarcinoma C38 tumor in mice, after intraperitoneal administration at optimal dose; type: functional, Mus musculus; summary of the method: as §2
P388 [5] = experiment: The average percentage increase in the lifespan of P388 leukemic mice, when compound was administered intraperitoneally; NA means not active; type: functional, cell-based; settings: Mus musculus; summary of the method: as §3
P388 [6] = experiment: The average percentage increase in the lifespan of P388 leukemic mice, when compound was administered intraperitoneally; NA is Not Active.; type: functional, cell-based; settings: Mus musculus; summary of the method: as §3
P388 [7] = experiment: The average percentage increase in the lifespan of P388 leukemic mice, when compound was administered intraperitoneally; NA is Not active; type: functional, cell-based; settings: Mus musculus; summary of the method: as §3
[8] = Activity against colon adenocarcinoma C38 tumor in mice, after intraperitoneal administration at optimal dose and value ranges from 50 -90 %; type: functional, Mus musculus; summary of the method: as §2
P388 [9] = experiment: The average percentage increase in the lifespan of P388 leukemic mice, when compound was administered intraperitoneally; type: functional, Mus musculus
Summary of the method: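 Mice received 10⁶ P388 leukemia cells ip. Drug was given ip as the sodium salt in 0.2 mL water on days 1, 5 and 9, with doses in mg/kg/day up to toxic levels. ILS is the average percentage increase in lifespan over untreated tumor-bearing controls, and values of ≥20% were taken as significant.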

P388 [10] = experiment: Optimal dose that inhibits growth of 10e6 P388 leukemic cells in mice, after intraperitoneal administration of the compound; type: functional, Mus musculus; summary of the method: as §3
[11] = Ability of compound (330 mg/kg, single dose) to inhibit growth of Sc colon 38 tumor cells in mice; type: functional, Mus musculus; summary of the method: as §1
[12] = Activity against colon adenocarcinoma C38 tumor in mice, after intraperitoneal administration at optimal dose.; type: functional, Mus musculus; summary of the method: as §2
[13] = Ability of compound (100 mg/kg, single dose) to inhibit growth of Sc colon 38 tumor cells in mice; type: functional, Mus musculus; summary of the method: as §1
P388 [14] = experiment: The average percentage increase in the lifespan of P388 leukemic mice, when compound was administered intraperitoneally; NA means not active.; type: functional, cell-based; settings: Mus musculus; summary of the method: as §3
[15] = Ability of compound (45 mg/kg, q7dx2) to inhibit growth of Sc colon 38 tumor cells in mice; type: functional, Mus musculus; summary of the method: as §1
[16] = Ability of compound (65 mg/kg, q4dx3) to inhibit growth of Sc colon 38 tumor cells in mice; type: functional, Mus musculus
Summary of the method: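 Subcutaneously implanted colon 38 fragments were grown to 4–8 mm diameter. Mice with palpable tumors were randomized in groups of five and dosed ip with drug in aqueous solution; q4d×3 means three equal doses 4 days apart. Major and minor tumor axes were measured twice weekly from the start of treatment. Volume was calculated as 0.52x²y, and growth delay in days was derived against untreated controls.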

| SMILES | Optimal dose [2] | Optimal dose (P388 [3]) | Activity [4] | ILS (P388 [6]) | Activity [8] | also measured |
| --- | --- | --- | --- | --- | --- | --- |
| O=C(O)Cc1cccc2c(=O)c3ccccc3oc12 | 220 mg/kg | 150 mg/kg | >90% | – | – | Growth delay [1]: 11 days; ILS (P388 [5]): inactive |
| O=C(O)Cc1ccc(Cl)c2c(=O)c3ccccc3oc12 | 330 mg/kg | 220 mg/kg | >90% | No activity | – | – |
| O=C(O)Cc1cccc2c(=O)c3cccc([N+](=O)[O-])c3oc12 | 220 mg/kg | 150 mg/kg | – | – | – | ILS (P388 [7]): inactive |
| O=C(O)Cc1cccc2c(=O)c3cc([N+](=O)[O-])ccc3oc12 | 500 mg/kg | 225 mg/kg | <50% | – | – | ILS (P388 [7]): inactive |
| COc1ccc2c(=O)c3ccccc3oc2c1CC(=O)O | 220 mg/kg | 220 mg/kg | <50% | No activity | – | – |
| O=C(O)Cc1cccc2c(=O)c3c(Cl)cccc3oc12 | 750 mg/kg | 330 mg/kg | – | No activity | 50% | – |
| COc1cccc2c(=O)c3cccc(CC(=O)O)c3oc12 | 150 mg/kg | 150 mg/kg | – | – | 50% | ILS (P388 [9]): 42% |
| COc1cc(CC(=O)O)c2oc3ccccc3c(=O)c2c1 | 750 mg/kg | 225 mg/kg | – | No activity | 50% | – |
| Cc1ccc2c(=O)c3ccccc3oc2c1CC(=O)O | 150 mg/kg | 100 mg/kg | – | – | 50% | ILS (P388 [9]): 26% |
| COc1ccc(CC(=O)O)c2oc3ccccc3c(=O)c12 | 500 mg/kg | – | <50% | – | – | – |
| COc1cccc2oc3c(CC(=O)O)cccc3c(=O)c12 | 750 mg/kg | 330 mg/kg | <50% | No activity | – | – |
| Cc1ccc(CC(=O)O)c2oc3ccccc3c(=O)c12 | 150 mg/kg | – | – | No activity | 50% | Optimal dose (P388 [10]): 100 mg/kg |
| O=C(O)Cc1cccc2c(=O)cc(-c3ccccc3)oc12 [MITOFLAXONE] | 330 mg/kg | 150 mg/kg | >90% | No activity | – | Growth delay [11]: 17 days |
| O=C(O)Cc1cc(Cl)cc2c(=O)c3ccccc3oc12 | 330 mg/kg | 150 mg/kg | – | No activity | 50% | – |
| O=C(O)Cc1c(Cl)ccc2c(=O)c3ccccc3oc12 | 500 mg/kg | 150 mg/kg | – | No activity | – | Activity [12]: >90% |
| O=C(O)Cc1ccc2c(=O)c3ccccc3oc2c1 | 500 mg/kg | 225 mg/kg | <50% | No activity | – | – |
| O=C(O)Cc1ccc(O)c2c(=O)c3ccccc3oc12 | 750 mg/kg | – | <50% | – | – | – |

| SMILES | Optimal dose [2] | Optimal dose (P388 [3]) | Activity [4] | ILS (P388 [6]) | Activity [8] | also measured |
| --- | --- | --- | --- | --- | --- | --- |
| O=C(O)Cc1cccc2c(=O)c3ccc(O)cc3oc12 | 750 mg/kg | 225 mg/kg | – | No activity | 50% | – |
| COc1ccc2c(=O)c3cccc(CC(=O)O)c3oc2c1 | 150 mg/kg | 65 mg/kg | – | – | 50% | Growth delay [13]: 0 days; ILS (P388 [9]): 28% |
| O=C(O)Cc1c(O)ccc2c(=O)c3ccccc3oc12 | 500 mg/kg | 500 mg/kg | <50% | No activity | – | – |
| Cc1ccc2oc3c(CC(=O)O)cccc3c(=O)c2c1 | 500 mg/kg | 500 mg/kg | – | No activity | 50% | – |
| O=C(O)Cc1cccc2c(=O)c3cccc(Cl)c3oc12 | 150 mg/kg | 65 mg/kg | >90% | – | – | Growth delay [13]: 5.2 days; ILS (P388 [9]): 34% |
| O=C(O)Cc1cccc2c(=O)c3cccc(O)c3oc12 | 750 mg/kg | 150 mg/kg | <50% | – | – | ILS (P388 [14]): No activity |
| O=C(O)Cc1cc(O)cc2c(=O)c3ccccc3oc12 | 750 mg/kg | – | <50% | – | – | – |
| Cc1cc(CC(=O)O)c2oc3ccccc3c(=O)c2c1 | 500 mg/kg | 330 mg/kg | – | No activity | 50% | – |
| Cc1ccc2c(=O)c3cccc(CC(=O)O)c3oc2c1 | 220 mg/kg | 100 mg/kg | – | – | 50% | ILS (P388 [9]): 24% |
| O=C(O)Cc1cccc2c(=O)c3cc(O)ccc3oc12 | 750 mg/kg | – | <50% | – | – | – |
| O=C(O)Cc1cccc2c(=O)c3cc(Cl)ccc3oc12 | 500 mg/kg | 150 mg/kg | – | No activity | 50% | – |
| Cc1cccc2c(=O)c3cccc(CC(=O)O)c3oc12 | 45 mg/kg | 30 mg/kg | >90% | – | – | Growth delay [15]: 13 days; ILS (P388 [9]): 27% |
| O=C(O)Cc1cccc2oc3ccccc3c(=O)c12 | 500 mg/kg | 500 mg/kg | <50% | No activity | – | – |
| Cc1cccc2oc3c(CC(=O)O)cccc3c(=O)c12 | 330 mg/kg | 150 mg/kg | <50% | No activity | – | – |
| O=C(O)Cc1cccc2c(=O)c3ccc(Cl)cc3oc12 | 150 mg/kg | 65 mg/kg | – | No activity | 50% | – |
| O=c1[nH]cc(F)c(=O)[nH]1 [FLUOROURACIL] | – | – | – | – | – | Growth delay [16]: 12.5 days |
| COc1ccc2oc3c(CC(=O)O)cccc3c(=O)c2c1 | 500 mg/kg | 150 mg/kg | – | No activity | 50% | – |
